TRPC4 block: inhibitors of mouse TRPC4 channel, primary screen, Fluo4 calcium, HEK293 TRPC4beta/mu-opioid cells. Short transient receptor potential channel 4 (Mus musculus), Q9QUQ5. DAMGO-evoked Fluo4 calcium flux; stronger effect = lower value. AID 2247, 2010. B-score at 10 µM. hit rate 0.39% among 300,000;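 active = B-score over 3 SD under the library average, no early fluorescence shift, positive overall ratio signal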
Target sequence (Q9QUQ5 whole entry, looked up): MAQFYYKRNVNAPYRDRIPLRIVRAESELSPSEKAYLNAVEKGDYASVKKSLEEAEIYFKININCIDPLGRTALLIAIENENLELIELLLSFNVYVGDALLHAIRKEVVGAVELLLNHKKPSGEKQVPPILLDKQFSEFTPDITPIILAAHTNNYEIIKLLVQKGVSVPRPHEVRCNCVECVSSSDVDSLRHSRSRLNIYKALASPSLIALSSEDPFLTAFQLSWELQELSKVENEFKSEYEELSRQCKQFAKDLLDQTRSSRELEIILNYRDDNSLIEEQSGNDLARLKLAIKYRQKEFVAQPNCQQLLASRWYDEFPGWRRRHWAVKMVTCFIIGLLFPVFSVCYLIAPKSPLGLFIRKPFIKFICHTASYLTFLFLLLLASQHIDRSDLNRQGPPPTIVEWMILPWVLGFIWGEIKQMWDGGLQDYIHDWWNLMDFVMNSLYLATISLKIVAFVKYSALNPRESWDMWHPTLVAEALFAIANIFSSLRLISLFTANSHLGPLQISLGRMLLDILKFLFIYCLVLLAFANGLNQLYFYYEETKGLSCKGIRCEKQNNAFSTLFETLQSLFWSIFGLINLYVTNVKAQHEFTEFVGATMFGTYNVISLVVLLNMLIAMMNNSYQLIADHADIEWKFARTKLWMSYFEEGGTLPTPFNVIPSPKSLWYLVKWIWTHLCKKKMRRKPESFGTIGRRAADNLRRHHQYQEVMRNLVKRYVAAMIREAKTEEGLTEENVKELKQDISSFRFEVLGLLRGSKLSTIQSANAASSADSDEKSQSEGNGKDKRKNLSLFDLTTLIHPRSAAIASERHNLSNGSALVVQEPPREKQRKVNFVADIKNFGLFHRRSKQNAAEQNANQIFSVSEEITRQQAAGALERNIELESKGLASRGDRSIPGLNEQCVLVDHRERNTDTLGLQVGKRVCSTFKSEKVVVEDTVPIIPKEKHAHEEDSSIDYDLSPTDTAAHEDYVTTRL
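Assay system: HEK293 cells with stable TRPC4beta plus mu-opioid receptor expression; Probe or stimulus: DAMGO in two steps, submaximal then maximal; Dosing: single-point compound dosing; Measured by: Fluo4 calcium-dye fluorescence, kinetic read; Read-out basis: B score from integrated Fluo4 fluorescence ratio.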
TRPC6 activator: mouse TRPC6 channel activators, primary screen, cell-based, HEK293, membrane potential dye | hit rate 0.13% among 310,000 | AID 2550, 2010 | B-score at 10 µM | HEK293-TRPC6 membrane potential dye fluorescence; stronger effect = higher value;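 active = B-score of the integrated fluorescence ratio above library mean plus 3 SD, and starting fluorescence ratio within library mean plus 5 SD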;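 also: higher score means more depolarization so channel activation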
TRPC4 potent: positive allosteric modulators of TRPC4, primary screen, cell-based, mouse TRPC4beta, HEK293 mu-opioid, Fluo-4 calcium; Short transient receptor potential channel 4 (Mus musculus), Q9QUQ5; DAMGO EC20, Fluo-4 Ca2+ flux; stronger effect = higher value; B-score at 10 µM; hit rate 0.42% among 310,000; AID 2227, 2009;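 active = B-score of calcium response area above 5 SD of library B-scores, with initial fluorescence ratio within 5 SD of library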
TRPC6 inhibitor: mouse TRPC6 channel inhibitors, primary screen, cell-based, HEK293, membrane potential dye; B-score at 10 µM; hit rate 1.1% among 310,000; ACh-evoked depolarization; stronger effect = lower value;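 active = B-score under library mean minus 3 SD, initial fluorescence not abnormally high, positive integrated signal ratio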;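 also: B-score derived from integrated fluorescence ratio over the kinetic read; more negative B-score means stronger inhibition of depolarization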
TRPC4 agonist: activators of mouse TRPC4 channel, primary screen, Fluo4 calcium, HEK293 TRPC4beta/mu-opioid cells. hit rate 0.49% among 310,000. Short transient receptor potential channel 4 (Mus musculus), Q9QUQ5. B-score at 10 µM. Fluo4 calcium fluorescence; stronger effect = higher value;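 active = B-score above 5 SD of library B-scores, and initial fluorescence ratio not above library mean plus 5 SD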;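 also: positive B-score marks a calcium rise read as TRPC4 activation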
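Assay system: HEK293 stable line with TRPC4beta plus mu-opioid receptor; schedule: 45 min room-temperature Fluo4 loading, 110 s read; technique: kinetic Fluo4 calcium fluorescence; evaluation: integrated baseline-normalised fluorescence ratio, converted to per-well B score; controls: buffer (low) and maximal DAMGO (high)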
TRPC4 spec 2: mouse TRPC4 off-target activity of TRPC6 inhibitors, second screen | shares compounds with TRPC6 inhibitor | hit rate 42% among 920 | HEK293 TRPC4/MOR, membrane potential dye fluorescence; channel activated by saturating DAMGO dose | inhibition, % at 10 µM | AID 2776;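 active = compounds whose fluorescence signal differed from control wells by over 3 SD, either direction, in both duplicate plates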
TRPC4 spec: mouse TRPC4 modulation by TRPC6 hits, confirmation, selectivity assay for TRPC6 inhibitor project, cell-based, HEK293 TRPC4/mu-opioid, membrane potential dye; shares compounds with TRPC6 inhibitor; membrane potential fluorescence; activity change, negative = inhibition, % at 10 µM; hit rate 61% among 920;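 active = rise or fall in signal beyond 3 SD of buffer-only wells in both replicate plates, either sign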;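 also: integrated kinetic ratio of fluorescence range over baseline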
HEK293 MPD ctr 2-1: nonspecific membrane potential effects, parental HEK293, confirmation, counter-screen for TRPC6 inhibitor project, cell-based, second counter screen; hit rate 31% among 920; shares compounds with TRPC6 inhibitor; AID 2779, 2010; signal change vs control, % at 10 µM; parental HEK293 membrane potential dye fluorescence; maximal acetylcholine challenge after compound addition;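 active = membrane potential signal moving either way by over 3 SD of the maximum-effect control, in both duplicate plates, meaning non-specific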
HEK293 MPD ctr-1: membrane potential modulation in parental HEK293, confirmation, counter-screen for TRPC6 inhibitor project, cell-based. shares compounds with TRPC6 inhibitor. parental HEK293 membrane potential dye fluorescence. membrane potential signal change, % at 10 µM. hit rate 60% among 920;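 active = membrane potential signal shifting up or down by more than 3 SD of buffer-only wells, on both duplicate plates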
HEK293 MPD ctr-2: parental HEK293 membrane potential modulation, confirmation, counter-screen for TRPC6 modulator project, cell-based; shares compounds with TRPC6 inhibitor; membrane potential dye fluorescence; membrane potential signal change, % at 10 µM; hit rate 51% among 2,400;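 active = membrane potential signal moves up or down beyond 5 SD from buffer-only wells, on both duplicate plates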
HEK293 MPD ctr 2-2: second check of TRPC6 modulator effects in parental HEK293 cells; shares compounds with TRPC6 inhibitor; membrane potential dye fluorescence; after compound, maximal acetylcholine stimulation; inhibition, % at 10 µM; hit rate 14% among 2,400; AID 488926;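 active = membrane potential signal drops by more than 5 SD from the mean control signal, in both duplicate plates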
TRPC4/MOR mod: TRPC4 modulation by TRPC6 hit compounds, confirmation, selectivity assay for TRPC6 modulator project, cell-based, HEK293 TRPC4/mu-opioid, membrane potential dye, mouse. shares compounds with TRPC6 inhibitor. hit rate 69% among 2,400. membrane potential fluorescence. percent change from control (negative = decrease, positive = increase), % at 10 µM;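 active = membrane potential signal moved up or down beyond 5 SD of buffer control wells, in both duplicate plates, actives on both sides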
TRPC4/MOR inh 2: second check of whether TRPC6 modulators also affect mouse TRPC4; shares compounds with TRPC6 inhibitor; HEK293 TRPC4/mu-opioid, membrane potential dye fluorescence; stimulated with maximal-effect DAMGO; inhibition, % at 10 µM; hit rate 55% among 2,400; AID 488928;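 active = drop in membrane potential signal beyond 5 SD of the control wells in both duplicate plates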;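 also: TRPC4 counter screen for TRPC6 hits run under conditions tuned for TRPC6 not TRPC4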
TRPC6 inh conf: mouse TRPC6 channel inhibitors, confirmation, HEK293 cells, membrane potential dye, duplicate; ACh-evoked depolarization; shares compounds with TRPC6 inhibitor; hit rate 43% among 3,300; inhibition, % at 10 µM;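 active = fluorescence ratio falls more than 5 SD below the full-stimulation control mean, in both duplicate runs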;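 also: integrated fluorescence ratio of peak minus minimum over baseline after agonist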
TRPC6 act confirm: mouse TRPC6 channel activators, confirmation, HEK293 cells, membrane potential dye, duplicate; hit rate 11% among 2,800; AID 488961, 2010; HEK293-TRPC6 membrane potential dye fluorescence, FDSS; activation, % at 10 µM; shares compounds with TRPC6 inhibitor;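 active = ratio signal rise beyond 5 SD above unstimulated control wells' mean, seen in both duplicate runs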
Each line names hits and unclear results; the compound was inactive in the other large screens (follow-up assays come after a bar, where shown). In the library only some 2.3% were active in any assay of this set; here they are far more common.

COc1ccc(Oc2nc(-c3ccccn3)ncc2OC)cc1	none
CN1CCN(c2ccc(NC(=O)c3ccc(Cl)cc3Cl)cc2)CC1	TRPC6 inhibitor -5.93 | HEK293 MPD ctr-2 inactive | HEK293 MPD ctr 2-2 inactive | TRPC4/MOR mod inactive | TRPC4/MOR inh 2 inactive | TRPC6 inh conf inactive | TRPC6 act confirm inactive
COP(=O)(OC)c1nc(-c2ccc([N+](=O)[O-])cc2)oc1N1CCCCC1	TRPC6 activator 19, TRPC6 inhibitor -7.1 | HEK293 MPD ctr-2 618% | HEK293 MPD ctr 2-2 198% | TRPC4/MOR mod 120% | TRPC4/MOR inh 2 51% | TRPC6 inh conf 84% | TRPC6 act confirm 230%
N/C(=N\OC(=O)c1ccco1)c1cccc([N+](=O)[O-])c1	TRPC6 inhibitor -5.3 | HEK293 MPD ctr-2 inactive | HEK293 MPD ctr 2-2 inactive | TRPC4/MOR mod inactive | TRPC4/MOR inh 2 inactive | TRPC6 inh conf inactive | TRPC6 act confirm inactive
COc1ccc(N2C(=O)CSC23C(=O)N2CCCc4cccc3c42)cc1 (stereo unspecified)	TRPC6 inhibitor -14 | TRPC4 spec 2 inactive | TRPC4 spec inactive | HEK293 MPD ctr 2-1 -29% | HEK293 MPD ctr-1 inactive | TRPC6 inh conf 81% | TRPC6 act confirm inactive
CC(=O)Oc1cc2c3c(c1)/C(=C1/SC(=S)NC1=O)C(=O)N3C(C)(C)C=C2C	TRPC6 inhibitor -5.7 | HEK293 MPD ctr-2 -112% | HEK293 MPD ctr 2-2 inactive | TRPC4/MOR mod -28% | TRPC4/MOR inh 2 83% | TRPC6 inh conf 58% | TRPC6 act confirm inactive
CCCc1ccc(S(=O)(=O)NCC2CCCN2CC)cc1 (stereo unspecified)	none
Cc1ccc(S(=O)(=O)c2nc(S(C)(=O)=O)sc2N2CCC3(CC2)OCCO3)cc1	none
CCOC(=O)c1cc2c(=O)n3ccccc3nc2n(CCCOC)c1=NC(=O)c1cccnc1	none
Cc1c(C)n(CCc2ccccc2)c2ncnc(NCCCN(C)C)c12	TRPC6 inhibitor -6.3 | HEK293 MPD ctr-2 -70% | HEK293 MPD ctr 2-2 inactive | TRPC4/MOR mod -22% | TRPC4/MOR inh 2 58% | TRPC6 inh conf 58% | TRPC6 act confirm inactive
COc1cccc(CNC(=O)[C@@H](C)N2C(=O)N3CCc4c([nH]c5ccc(OC)cc45)C3(C)C2=O)c1 (stereo partly specified)	none
O=C(O)C(Cc1ccccc1)N1C(=O)/C(=C/c2ccccc2)SC1=S (stereo unspecified)	none
Brc1cccc(CNc2nc3ccccc3n2CCN2CCCCC2)c1	none
O=C(NCc1ccccc1F)C1CCCN1C(=O)NCc1ccccc1 (stereo unspecified)	none
N=c1c(S(=O)(=O)c2ccccc2)cc2c(=O)n3ccccc3nc2n1CCCN1CCOCC1	TRPC6 inhibitor -5.45 | HEK293 MPD ctr-2 -142.5% | HEK293 MPD ctr 2-2 inactive | TRPC4/MOR mod -41.0% | TRPC4/MOR inh 2 51.0% | TRPC6 inh conf 50.0% | TRPC6 act confirm inactive
N=c1c2c(n(Cc3ccccc3)c3c1CCC3)CCC2	TRPC4 block -6, TRPC6 inhibitor -7.6 | TRPC4 spec 2 68.0% | TRPC4 spec -23.6% | HEK293 MPD ctr 2-1 19.5% | HEK293 MPD ctr-1 -394.0% | TRPC6 inh conf 65.0% | TRPC6 act confirm inactive
CCNc1nc(SCC(N)=O)nc2sc3c(c12)CCN(C)C3	TRPC6 inhibitor -6.6 | HEK293 MPD ctr-2 -196% | HEK293 MPD ctr 2-2 inactive | TRPC4/MOR mod -38% | TRPC4/MOR inh 2 43% | TRPC6 inh conf 52% | TRPC6 act confirm inactive
Cc1cccnc1NCC(O)COc1ccccc1 (stereo unspecified)	TRPC6 inhibitor -6.5 | HEK293 MPD ctr-2 inactive | HEK293 MPD ctr 2-2 inactive | TRPC4/MOR mod inactive | TRPC4/MOR inh 2 inactive | TRPC6 inh conf inactive | TRPC6 act confirm inactive
N#Cc1c(NC(=S)NC(=O)Cc2cccs2)sc2c1CCCCC2	none
CC1(C)CC(=O)C2=C(C1)NC1=C(C(=O)c3ccccc31)C2c1cc([N+](=O)[O-])ccc1O (stereo unspecified)	TRPC6 inhibitor -5.4 | HEK293 MPD ctr-2 inactive | HEK293 MPD ctr 2-2 inactive | TRPC4/MOR mod -13% | TRPC4/MOR inh 2 66% | TRPC6 inh conf 42% | TRPC6 act confirm inactive
CCOC(=O)c1cnc2ccc(C)cc2c1NCCN1CCOCC1	TRPC6 inhibitor -5.1 | HEK293 MPD ctr-2 inactive | HEK293 MPD ctr 2-2 inactive | TRPC4/MOR mod 15% | TRPC4/MOR inh 2 34% | TRPC6 inh conf 42% | TRPC6 act confirm inactive
CCCSc1nc(N)c2c3c(sc2n1)CN(C)CC3	TRPC6 inhibitor -7.11 | HEK293 MPD ctr-2 -111.5% | HEK293 MPD ctr 2-2 inactive | TRPC4/MOR mod -26.5% | TRPC4/MOR inh 2 inactive | TRPC6 inh conf inactive | TRPC6 act confirm inactive

High-throughput results deposited in PubChem by Johns Hopkins Ion Channel Center.
